Source: ChEMBL document CHEMBL1122356, “The antihypertensive and positive inotropic diterpene forskolin: effects of structural modifications on its activity” (J Med Chem, 1983)
Active and inactive are the calls of the source. The rule behind the calls is not given here.

What was measured:
[1] = species: Felis catus; test: Effective dose in cat was determined; type: functional
How it was run: (§1)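 Cats of either sex (3.0-4.5 kg) under chloralose anesthesia (70 mg/kg iv). Compounds were dissolved in propylene glycol (10 mg/mL stock), diluted in distilled water and injected iv via the femoral vein at 30, 100, 300, 500 and 1000 µg/kg, three animals per dose. Fall in mean arterial pressure (femoral artery transducer) was read at 10 min. ED20 was taken from log dose-response curves.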

[2] = species: Cavia porcellus; test: Positive ionotropic activity (0.1x10E 6 g/mL) was determined in guinea pig; no significant activity; type: functional, organism-based
[3] = species: Rattus norvegicus; test: Difference in systolic blood pressure observed prior to the first application and 2 hr after the fifth application to spontaneously hypertensive rats (SHR); type: functional, Artery
How it was run: (§2)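 Groups of six conscious male SH rats (Wistar-Okamoto origin, 250-300 g, 12-16 weeks; systolic pressure >160 mmHg) received 25 mg/kg po daily for 5 days as a 0.5% carboxymethylcellulose suspension, with vehicle controls. Systolic pressure was taken by tail-cuff after warming at 37-38 °C for 10 min, before the first dose and 2 h after each dose. Paired t test; only falls >15 mmHg with p < 0.05 were listed.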

[4] = species: Rattus norvegicus; test: Difference in systolic blood pressure observed prior to the first application and 2 hr after the fifth application to spontaneously hypertensive rats(SHR); type: functional, Artery; how it was run: as §2
[5] = species: Rattus norvegicus; test: Difference in systolic blood pressure observed prior to the first application and 2 hr after the fifth application to spontaneously hypertensive rats (SHR); NS denotes not significant; type: functional, organism-based; conditions: Artery
[6] = system: Rattus norvegicus; test: Difference in systolic blood pressure observed prior to the first application and 2 hr after the fifth application at 10 mg/kg, po daily for 5 days to spontaneously hypertensive rats (SHR); type: functional, Artery
How it was run: (§3)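 Male SH rats (Wistar-Okamoto derived, 250-300 g, 12-16 weeks old) with systolic pressure above 160 mmHg, in groups of six. The dose was given orally once daily for 5 days as a suspension in 0.5% carboxymethylcellulose, and a vehicle control group was run. Systolic pressure was read by tail-cuff after 10 min warming at 37-38 °C, before dosing and 2 h post-dose. Paired Student's t test.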

[7] = system: Rattus norvegicus; test: Difference in systolic blood pressure observed prior to the first application and 2 hr after the fifth application at 20 mg/kg, po daily for 5 days to spontaneously hypertensive rats (SHR); type: functional, Artery; how it was run: as §3
[8] = system: Felis catus; test: Percent fall in blood pressure, 10 min after intravenous administration at doses 500 ug/kg in cat; type: functional; how it was run: as §1
[9] = system: Felis catus; test: Percent fall in blood pressure, 10 min after intravenous administration at doses 300 ug/kg in cat; type: functional; how it was run: as §1
[10] = species: Cavia porcellus; test: Positive ionotropic activity determined as effective concentration in guinea pig; Range 6.8*10e-7 to 1.75x10E-6M; type: functional, organism-based
[11] = system: Rattus norvegicus; test: Difference in systolic blood pressure observed prior to the first application and 2 hr after the fifth application at 5 mg/kg, po daily for 5 days to spontaneously hypertensive rats (SHR); type: functional, Artery; how it was run: as §3

| SMILES | ED20 [1] | Activity [2] | Delta blood pressure [3] | further results |
| --- | --- | --- | --- | --- |
| C=C[C@@]1(C)CC(=O)[C@]2(O)C3(C)C(O)CCC(C)(C)[C@@H]3C(OC(C)=O)C(OC(C)=O)[C@@]2(C)O1 (stereo not given in full) | > 0.5 mg/kg | no significant activity | -24.3 mmHg | – |
| C=C[C@@]1(C)CC(=O)[C@@]23OS(=O)O[C@H]4CCC(C)(C)[C@H](C5OS(=O)OC5[C@@]2(C)O1)C43C (stereo not given in full) | > 0.5 mg/kg | no significant activity | – | Delta blood pressure [4]: 0 mmHg |
| C=C[C@@]1(C)CC(=O)[C@]2(O)C3(C)[C@@H](O)CCC(C)(C)[C@@H]3C(O)C(OS(=O)(=O)c3ccc(C)cc3)[C@@]2(C)O1 (stereo not given in full) | > 0.5 mg/kg | no significant activity | – | Delta blood pressure [4]: -27.3 mmHg |
| C=C[C@@]1(C)CC(=O)[C@@]23OC(=O)O[C@H]4CCC(C)(C)[C@H](C5OC(=O)OC5[C@@]2(C)O1)C43C (stereo not given in full) | > 0.5 mg/kg | no significant activity | -23 mmHg | – |
| C=C[C@@]1(C)CC(=O)[C@]2(O)C3(C)C(=O)CCC(C)(C)[C@@H]3C(O)C(OC(C)=O)[C@@]2(C)O1 (stereo not given in full) | > 0.5 mg/kg | no significant activity | 0 mmHg | – |
| CC(=O)OC1C(O)[C@H]2C(C)(C)CC[C@H](O)C2(C)[C@@]2(O)C(=O)C[C@](C)(C=O)O[C@]12C (stereo not given in full) | > 0.5 mg/kg | – | – | Delta blood pressure [4]: -22 mmHg |
| C=C[C@@]1(C)CC(=O)[C@]2(O)C3(C)[C@@H](O[Si](C)(C)C)CCC(C)(C)[C@@H]3C(O)C(OC(C)=O)[C@@]2(C)O1 (stereo not given in full) | > 0.5 mg/kg | – | – | Delta blood pressure [4]: 0 mmHg |
| C=C[C@@]1(C)CC(=O)[C@]2(O)C3(C)[C@@H](OC(=O)Nc4ccccc4)CCC(C)(C)[C@@H]3C(O)C(OC(C)=O)[C@@]2(C)O1 (stereo not given in full) | > 0.5 mg/kg | – | – | Delta blood pressure [5]: inactive |
| C=C[C@@]1(C)CC(=O)[C@]2(O)C3(C)[C@@H](O)CCC(C)(C)[C@@H]3C3OC(=O)OC3[C@@]2(C)O1 (stereo not given in full) | > 0.5 mg/kg | – | -24.67 mmHg | – |
| C=C[C@@]1(C)CC(=O)[C@]2(O)C3(C)[C@@H](O)CCC(C)(C)[C@@H]3C(OC(C)=O)C(OC(=O)CC)[C@@]2(C)O1 (stereo not given in full) | > 0.5 mg/kg | – | 0 mmHg | – |
| C=C[C@@]1(C)C[C@H](O)[C@]2(O)C3(C)[C@@H](O)CCC(C)(C)[C@@H]3C(O)C(O)[C@@]2(C)O1 (stereo not given in full) | > 0.5 mg/kg | no significant activity | – | Delta blood pressure [6]: -19.3 mmHg |
| CN1CCN(CC(O)[C@@]2(C)CC(=O)[C@]3(O)C4(C)[C@@H](O)CCC(C)(C)[C@@H]4C(O)C(O)[C@@]3(C)O2)CC1.Cl.Cl (stereo not given in full) | > 0.5 mg/kg | no significant activity | – | Delta blood pressure [5]: inactive |
| C=C[C@@]1(C)CC(=O)[C@]2(O)C3(C)[C@@H](O)CCC(C)(C)[C@@H]3C(O)C(OC(C)=O)[C@@]2(C)O1 (stereo not given in full) | 0.038 mg/kg | no significant activity | -26 mmHg | – |
| C=C[C@@]1(C)CC(=O)[C@@H]2C3(C)CCCC(C)(C)[C@@H]3C(O)C(OC(C)=O)[C@@]2(C)O1 (stereo not given in full) | > 0.5 mg/kg | no significant activity | 0 mmHg | – |
| C=C[C@@]1(C)CC(=O)[C@]2(O)C3(C)[C@@H](O)CCC(C)(C)[C@@H]3C(O)C(OC(=O)CC)[C@@]2(C)O1 (stereo not given in full) | > 0.5 mg/kg | – | -25.3 mmHg | – |
| C=C[C@@]1(C)CC(=O)[C@]2(O)C3(C)[C@@H](OCc4ccccc4)CCC(C)(C)[C@@H]3C(O)C(OC(=O)C(C)(C)Br)[C@@]2(C)O1 (stereo not given in full) | > 0.5 mg/kg | – | – | Delta blood pressure [4]: 0 mmHg |
| CC[C@@]1(C)CC(=O)[C@]2(O)C3(C)[C@@H](O)CCC(C)(C)[C@@H]3C(O)C(OC(C)=O)[C@@]2(C)O1 (stereo not given in full) | > 0.5 mg/kg | – | – | Delta blood pressure [7]: -15.7 mmHg |

| SMILES | ED20 [1] | Activity [2] | Delta blood pressure [3] | further results |
| --- | --- | --- | --- | --- |
| CC(=O)OC1C(O)[C@H]2C(C)(C)CC[C@H](O)C2(C)[C@@]2(O)C(=O)C[C@](C)(C3CO3)O[C@]12C (stereo not given in full) | > 0.5 mg/kg | – | – | Delta blood pressure [4]: -22.67 mmHg |
| C=C[C@@]1(C)CC(=O)[C@]2(O)[C@@]3(C)[C@@H](O)CCC(C)(C)[C@@H]3[C@H](O)[C@H](O)[C@@]2(C)O1 | > 0.5 mg/kg | no significant activity | -24.6 mmHg | Decrease in blood pressure [8]: 20% |
| C=C[C@@]1(C)C[C@H](O)[C@]2(O)C3(C)[C@@H](O)CCC(C)(C)[C@@H]3C(O)C(OC(C)=O)[C@@]2(C)O1 (stereo not given in full) | > 0.5 mg/kg | – | 0 mmHg | – |
| C=C[C@@]1(C)CC(=O)[C@]2(O)C3(C)[C@@H](O)CCC(C)(C)[C@@H]3C(O)C(OC=O)[C@@]2(C)O1 (stereo not given in full) | > 0.5 mg/kg | no significant activity | -23.7 mmHg | – |
| C=C[C@@]1(C)CC(=O)[C@@]23OC(=O)O[C@H]4CCC(C)(C)[C@H](C(O)C(OC(C)=O)[C@@]2(C)O1)C43C (stereo not given in full) | > 0.5 mg/kg | no significant activity | -16.7 mmHg | – |
| C=C[C@@]1(C)CC(=O)[C@]2(O)C3(C)[C@@H](O)CCC(C)(C)[C@@H]3C(OC(C)=O)C(O)[C@@]2(C)O1 (stereo not given in full) | > 0.5 mg/kg | no significant activity | -28 mmHg | Decrease in blood pressure [9]: 20%; EC50 [10]: 1090 nM |
| C=C[C@@]1(C)CC(=O)[C@@]23OS(=O)O[C@H]4CCC(C)(C)[C@H](C(O)C(OC(C)=O)[C@@]2(C)O1)C43C (stereo not given in full) | > 0.5 mg/kg | no significant activity | – | Delta blood pressure [4]: -31 mmHg |
| Nc1cc(N2CCCCC2)nc(N)[n+]1[O-] [MINOXIDIL] | > 0.5 mg/kg | no significant activity | – | Delta blood pressure [11]: -51.2 mmHg |
| C=C[C@@]1(C)CC(=O)[C@]2(O)C3(C)[C@@H](O)CCC(C)(C)[C@@H]3C(O)C(OC(=O)CCC)[C@@]2(C)O1 (stereo not given in full) | > 0.5 mg/kg | no significant activity | -19.7 mmHg | – |
| C=C[C@@]1(C)CC(=O)[C@]2(O)C3(C)[C@@H](OC(=O)C(C)(C)C)CCC(C)(C)[C@@H]3C(O)C(OC(=O)C(C)(C)C)[C@@]2(C)O1 (stereo not given in full) | > 0.5 mg/kg | – | – | Delta blood pressure [4]: 0 mmHg |
| C=C[C@@]1(C)CC(=O)[C@]2(O)C3(C)[C@@H](OC)CCC(C)(C)[C@@H]3C(OC(C)=O)C(O)[C@@]2(C)O1 (stereo not given in full) | > 0.5 mg/kg | no significant activity | -25.3 mmHg | – |
| C=C[C@@]1(C)CC(=O)[C@]2(O)C3(C)[C@@H](OCCN(CC)CC)CCC(C)(C)[C@@H]3C(OC(C)=O)C(O)[C@@]2(C)O1.Cl (stereo not given in full) | > 0.5 mg/kg | no significant activity | -26.7 mmHg | – |
| C=C[C@@]1(C)CC(=O)[C@]2(O)C3(C)[C@@H](O)CCC(C)(C)[C@@H]3C(O)C(OC(=O)N(CC)CC)[C@@]2(C)O1 (stereo not given in full) | > 0.5 mg/kg | no significant activity | 0 mmHg | – |
| C=C[C@@]1(C)CC(=O)[C@]2(O)C3(C)[C@@H](O)CCC(C)(C)[C@@H]3C(O)C(OC(=O)OCC)[C@@]2(C)O1 (stereo not given in full) | > 0.5 mg/kg | no significant activity | 0 mmHg | – |
| C=C[C@@]1(C)CC(=O)[C@]2(O)C3(C)[C@@H](OC)CCC(C)(C)[C@@H]3C(O)C(OC(C)=O)[C@@]2(C)O1 (stereo not given in full) | > 0.5 mg/kg | no significant activity | 0 mmHg | – |
| C=C[C@@]1(C)CC(=O)[C@]2(O)C3(C)[C@@H](O)CCC(C)(C)[C@@H]3C(OC(=O)CC)C(O)[C@@]2(C)O1 (stereo not given in full) | > 0.5 mg/kg | – | – | Delta blood pressure [7]: -26.33 mmHg |
